Active and inactive are the calls of the source. The calls are words filed in the database; no cut-off is given here. Where a SMILES comes first, the peptide text is derived from it. [ ]: non-standard residue; d: D form. ξ: configuration not given here. Dmt = Cc1cc(O)cc(C)c1C[C@H](N)C(=O)O; NMeY = CN[CH](Cc1ccc(O)cc1)C(=O)O; Tic = O=C(O)[CH]1Cc2ccccc2CN1; ξTic = O=C(O)C1Cc2ccccc2CN1
Assays:
[1] = molecular target: T1, Mu-type opioid receptor (Cavia porcellus, UniProt P97266); test: Inhibitory activity against Opioid receptor mu 1 in an in vitro guinea pig ileum assay; format: tissue-based
T1 sequence (P97266 whole entry): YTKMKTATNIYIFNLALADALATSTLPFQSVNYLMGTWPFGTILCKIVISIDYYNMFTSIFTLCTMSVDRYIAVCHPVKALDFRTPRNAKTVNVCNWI

[2] = molecular target: Delta-type opioid receptor (Mus musculus) (UniProt P32300); settings: Vas deferens
Delta-type opioid receptor (Mus musculus), sequence (P32300 whole entry): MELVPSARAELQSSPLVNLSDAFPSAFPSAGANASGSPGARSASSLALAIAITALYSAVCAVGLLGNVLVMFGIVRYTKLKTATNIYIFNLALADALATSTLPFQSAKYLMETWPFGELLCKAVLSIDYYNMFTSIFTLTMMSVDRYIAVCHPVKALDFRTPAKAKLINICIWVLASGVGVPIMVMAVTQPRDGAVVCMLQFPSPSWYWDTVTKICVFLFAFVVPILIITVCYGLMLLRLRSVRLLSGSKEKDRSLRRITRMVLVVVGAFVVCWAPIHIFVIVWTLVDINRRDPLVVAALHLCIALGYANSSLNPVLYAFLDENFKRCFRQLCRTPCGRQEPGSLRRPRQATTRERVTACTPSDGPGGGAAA

[3] = molecular target: Mu-type opioid receptor (Cavia porcellus) (UniProt P97266); test: Antagonist activity against Opioid receptor mu 1 in guinea pig ileum assay; '-' indicates inactive; format: functional, tissue-based
Mu-type opioid receptor (Cavia porcellus), sequence (P97266 whole entry): as the sequence (P97266 whole entry) above
How it was run: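 Electrically stimulated mouse vas deferens or guinea pig ileum strips in Krebs' solution; agonist concentration–response curves run without and with rising antagonist concentrations; pA2 by Schild (Arunlakshana–Schild) analysis.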

[4] = molecular target: Opioid receptors; mu & delta (Rattus norvegicus) (UniProt P33533+P33535); test: Ratio of the affinity for delta and mu opioid receptors (Ki mu/Ki delta) shows delta opioid receptor selectivity; format: protein assay
Opioid receptors; mu & delta (Rattus norvegicus), sequence (P33533 whole entry, looked up): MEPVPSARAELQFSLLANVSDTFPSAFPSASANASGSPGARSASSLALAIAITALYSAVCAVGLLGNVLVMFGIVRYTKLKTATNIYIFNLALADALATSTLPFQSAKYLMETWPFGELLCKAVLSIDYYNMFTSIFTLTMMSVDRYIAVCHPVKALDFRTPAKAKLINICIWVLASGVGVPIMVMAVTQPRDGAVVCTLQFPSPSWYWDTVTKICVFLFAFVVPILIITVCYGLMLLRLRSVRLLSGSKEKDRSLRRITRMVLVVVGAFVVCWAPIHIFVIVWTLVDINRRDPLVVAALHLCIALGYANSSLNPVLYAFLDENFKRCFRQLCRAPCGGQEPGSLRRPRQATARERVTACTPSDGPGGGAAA
Opioid receptors; mu & delta (Rattus norvegicus), sequence (P33535 whole entry, looked up): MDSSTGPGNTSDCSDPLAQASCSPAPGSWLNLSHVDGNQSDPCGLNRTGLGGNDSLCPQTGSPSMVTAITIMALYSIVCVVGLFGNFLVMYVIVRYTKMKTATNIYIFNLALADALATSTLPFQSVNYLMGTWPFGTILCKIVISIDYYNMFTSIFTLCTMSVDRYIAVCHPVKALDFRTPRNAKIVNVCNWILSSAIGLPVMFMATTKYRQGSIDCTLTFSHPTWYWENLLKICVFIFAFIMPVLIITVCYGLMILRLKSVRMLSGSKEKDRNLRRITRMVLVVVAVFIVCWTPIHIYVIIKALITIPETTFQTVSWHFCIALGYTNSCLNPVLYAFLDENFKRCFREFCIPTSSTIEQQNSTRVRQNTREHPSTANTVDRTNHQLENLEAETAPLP

[5] = molecular target: Delta-type opioid receptor (Mus musculus) (UniProt P32300); settings: Vas deferens; remark: listed apart in the source
[6] = molecular target: T2, Delta-type opioid receptor (Rattus norvegicus, UniProt P33533); test: Binding affinity for Opioid receptor delta 1 by displacement of [3H]- DPDPE
T2 sequence (P33533 whole entry): as the sequence (P33533 whole entry, looked up) above
How it was run: (§1)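 Rat brain (Sprague–Dawley, minus cerebellum) synaptosomal membranes, preincubated to strip endogenous opioids. Equilibrium displacement of [3H]DPDPE (δ) or [3H]DAGO (μ); nonspecific binding defined with 2 μM unlabeled ligand. Peptides spanned 3–4 log units.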

[7] = molecular target: Mu-type opioid receptor (Rattus norvegicus, UniProt P33535); test: Binding affinity for Opioid receptor mu 1 by displacement of [3H]- DAGO
Mu-type opioid receptor (Rattus norvegicus, UniProt P33535), sequence (P33535 whole entry): as the sequence (P33535 whole entry, looked up) above
How it was run: as §1, with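 “units. Duplicates, ≥3 membrane preparations; Ki by Cheng–Prusoff; mean ± SEM, n = independent preparations.” for “units.”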

[8] = molecular target: T1, Mu-type opioid receptor; test: Inhibitory activity against Opioid receptor mu 1 in an in vitro guinea pig ileum assay; '-' indicates inactive; format: tissue-based
[9] = molecular target: Delta-type opioid receptor (Mus musculus, UniProt P32300); test: Antagonist activity against Opioid receptor delta 1 in mouse vas deferens assay
Delta-type opioid receptor (Mus musculus, UniProt P32300), sequence (P32300 whole entry): as the sequence (P32300 whole entry) above

[10] = test system: Delta-type opioid receptor; test: GPI/MVD ratio is based on Ke (antilog of pA2 value of antagonistic activity of compound for delta opioid receptor) and IC50 values; format: functional
[11] = molecular target: T2, Delta-type opioid receptor; test: Agonist activity for Opioid receptor delta 1; format: functional
[12] = molecular target: T1, Mu-type opioid receptor; test: Antagonist activity against Opioid receptor mu 1 iin a guinea pig ileum assay
[13] = molecular target: Mu-type opioid receptor (Cavia porcellus) (UniProt P97266); settings: Ileum

In the case of Cc1cc(O)cc(C)c1C[C@H](N)C(=O)N1Cc2ccccc2C[C@H]1C(=O)O, the IC50 [1] is reported as > 10000 nM, the pA2 [2] is reported as 8.2 and the pA2 [3] is reported as “inactive”.

CN[C@H](Cc1c(C)cc(O)cc1C)C(=O)N1Cc2ccccc2CC1C(N)=O (some centres undefined) was tested, and the Ratio [4] was 119, the pA2 [5] was “inactive” and the Ki [6] was 11.2 nM. For the same molecule, the Ki [7] was 1330 nM, the IC50 [8] was “Not Active” and the pA2 [3] was “inactive”.

Cc1cc(O)cc(C)c1C[C@H](C(=O)N1Cc2ccccc2CC1C(=O)O)N(C)C (some centres undefined) was tested, and the Ratio [4] was 2280, the Kb [9] was 2.51 nM and the Ratio [10] was > 4200. For the same molecule, the IC50 [1] was > 10000 nM, the Ki [6] was 5.74 nM and the Ki [7] was 13100 nM. The pA2 [3] was “inactive”.

Cc1cc(O)cc(C)c1C[C@H](N)C(=O)N1Cc2ccccc2C[C@H]1C(=O)N[C@@H](C)C(=O)O was tested, and the IC50 [1] was > 10000 nM.

Molecule CC(C)[C@H](NC(=O)[C@H](CC(=O)O)NC(=O)[C@H](Cc1ccccc1)NC(=O)[C@@H](C)NC(=O)[C@@H](N)Cc1ccc(O)cc1)C(=O)N[C@H](C(=O)NCC(N)=O)C(C)C [DELTORPHIN C] has an IC50 [11] of 0.54 nM.

In the case of CN[C@@H](Cc1c(C)cc(O)cc1C)C(=O)N1Cc2ccccc2C[C@H]1C(=O)N[C@@H](C)C(=O)O, the Ratio [4] is reported as 43000, the Kb [9] is reported as 1.58 nM and the Ratio [10] is reported as > 7100. The IC50 [1] was > 10000 nM, the Ki [6] was 0.136 nM and the Ki [7] was 5850 nM. The pA2 [3] was “inactive”.

CN[C@@H](Cc1c(C)cc(O)cc1C)C(=O)N1Cc2ccccc2CC1C(N)=O (some centres undefined) was tested, and the Ratio [4] was 2490, the Kb [9] was 2.51 nM and the Ratio [10] was > 4550. The IC50 [1] was > 10000 nM, the Ki [6] was 0.383 nM and the Ki [7] was 955 nM.

N[C@@H](Cc1ccc(O)cc1)C(=O)N1Cc2ccccc2C[C@H]1C(=O)O (H-Tyr-[Tic]-OH) gave a Ratio [4] of 148, a Ki [6] of 192 nM and a Ki [7] of 28400 nM.

For CN[C@H](Cc1c(C)cc(O)cc1C)C(=O)N1Cc2ccccc2CC1C(=O)O (some centres undefined), the Ratio [4] was 628, the Kb [9] was 158 nM and the Ratio [10] was > 71. The IC50 [1] was > 10000 nM, the Ki [6] was 3.19 nM and the Ki [7] was 2000 nM. The pA2 [3] was “inactive”.

With CN[C@@H](Cc1c(C)cc(O)cc1C)C(=O)N1Cc2ccccc2CC1C(=O)O (some centres undefined) the Ratio [4] was 1870, the Kb [9] was 3.16 nM and the Ratio [10] was > 3570. For the same molecule, the IC50 [1] was > 10000 nM, the Ki [6] was 0.203 nM and the Ki [7] was 379 nM. For the same molecule, the pA2 [3] was “inactive”.

Molecule Cc1cc(O)cc(C)c1C[C@@H](C(=O)N1Cc2ccccc2CC1C(=O)O)N(C)C (some centres undefined) has a Ratio [4] of 20600, a Kb [9] of 0.398 nM and a Ratio [10] of 5640. For the same molecule, the Ki [6] was 0.118 nM, the Kb [12] was 1580 nM and the Ki [7] was 2440 nM. The IC50 [8] was “Not Active”.

With Cc1cc(O)cc(C)c1C[C@@H](N)C(=O)N1Cc2ccccc2C[C@H]1C(=O)N[C@@H](C)C(=O)O the Ratio [4] was 197, the Ratio [10] was > 88 and the IC50 [1] was > 10000 nM. The pA2 [2] was 6.9, the Ki [6] was 13 nM and the Ki [7] was 2560 nM. For the same molecule, the pA2 [3] was “inactive”.

Oc1ccc2c3c1O[C@H]1c4[nH]c5ccccc5c4C[C@@]4(O)[C@@H](C2)N(CC2CC2)CC[C@]314 [NALTRINDOLE] showed a Ratio [10] of 76, a pA2 [13] of 7.3 and a pA2 [2] of 9.2. For the same molecule, the IC50 [8] was “Not Active”.

Cc1cc(O)cc(C)c1C[C@@H](C(=O)N1Cc2ccccc2C[C@H]1C(=O)N[C@@H](C)C(=O)O)N(C)C was tested, and the Ratio [4] was 20000, the Kb [9] was 0.251 nM and the Ratio [10] was 7180. It also gave a Ki [6] of 0.0755 nM, a Kb [12] of 1580 nM and a Ki [7] of 1520 nM. For the same molecule, the IC50 [8] was “Not Active”.

For Cc1cc(O)cc(C)c1C[C@H](N)C(=O)N1Cc2ccccc2C[C@H]1C(=O)NC(C)C(=O)O (some centres undefined), the Ratio [4] was 20400, the Ratio [10] was > 2500 and the pA2 [2] was 8.4. The pA2 [3] was “inactive”.

Cc1cc(O)cc(C)c1CC(C)C(=O)N1Cc2ccccc2CC1C(=O)O (centres undefined) gave a Ratio [4] of 55, a Ki [6] of 1300 nM and a Ki [7] of 71400 nM.

In the case of Cc1cc(O)cc(C)c1CC(N)C(=O)N1Cc2ccccc2C[C@H]1C(=O)O (single isomer, unassigned), the pA2 [5] is reported as “inactive”, the Ki [7] is reported as 11000 nM and the IC50 [8] is reported as “Not Active”. For the same molecule, the pA2 [3] was “inactive”.

With Cc1cc(O)cc(C)c1C[C@H](C(=O)N1Cc2ccccc2C[C@H]1C(=O)N[C@@H](C)C(=O)O)N(C)C the Ratio [4] was 176, the Ki [6] was 108 nM and the Ki [7] was 19000 nM.

In the case of CN[C@H](Cc1c(C)cc(O)cc1C)C(=O)N1Cc2ccccc2C[C@H]1C(=O)N[C@@H](C)C(=O)O, the Ratio [4] is reported as 181, the Ki [6] is reported as 106 nM and the Ki [7] is reported as 19200 nM.

With Cc1cc(O)cc(C)c1C[C@H](N)C(=O)N1Cc2ccccc2CC1C(N)=O (some centres undefined) (H-[Dmt]-[ξTic]-NH2) the Ki [6] was 1.22 nM.

CN(C)[C@@H](Cc1ccc(O)cc1)C(=O)N1Cc2ccccc2CC1C(=O)O (some centres undefined) gave a Ratio [4] of 265, a Ki [6] of 43.5 nM and a Ki [7] of 11500 nM.

Molecule CNC(Cc1ccc(O)cc1)C(=O)N1Cc2ccccc2CC1C(=O)O (centres undefined) (H-[NMeY]-[Tic]-OH; configuration not given here) has a Ratio [4] of 166, a Ki [6] of 74.7 nM and a Ki [7] of 12400 nM.

Cc1cc(O)cc(C)c1C[C@@H](C(=O)N1Cc2ccccc2CC1C(N)=O)N(C)C (some centres undefined) gave a Ratio [4] of 1660, a Kb [9] of 0.126 nM and a Ratio [10] of 4500. It also gave a Ki [6] of 0.309 nM, a Kb [12] of 501 nM and a Ki [7] of 511 nM. The IC50 [8] was “Not Active”.
